# Published values gathered from unrelated publications.
# Lines come from different studies, so protocols differ.
Structure (SMILES),tested on,assay,setting,quantity,value
O=C1O[C@H]([C@@H](O)CO)C(O)=C1O,,"ABTS scavenging, absorbance",30 min,IC50,11300 nM
O=C1O[C@H]([C@@H](O)CO)C(O)=C1O,,ABTS scavenging,,IC50,350000 nM
CCCCCCCCCCCCCCCCOP(=O)([O-])OCC[N+](C)(C)C,Leishmania donovani,"parasite growth, resazurin",promastigote,IC50,1970 nM
Cc1cccc(/C=C/C(=O)Nc2cccc(-c3ccnc(N4CCC(CO)CC4)c3)c2)c1,A549,"cell growth or viability, MTT",5 µM,inhibition,52.9%
Cc1c(Cc2ccccc2)c(=O)oc2c(C)c(OCC(=O)NN=Cc3ccco3)ccc12,PC-3,"cell growth or viability, MTT",250 µg/mL,viability,11.1%
COc1cccc2c1C(=O)c1c(O)c3c(c(O)c1C2=O)C[C@@](O)(C(=O)CO)C[C@@H]3O[C@H]1C[C@H](N)[C@H](O)[C@H](C)O1,A549,"cell growth or viability, MTT","25 µg/mL, 48 h, serum-free",viability,38.2%
O=C(C=Cc1ccccc1)Nc1cccc(-c2ccnc(N3CCC(O)CC3)c2)c1,A549,"cell growth or viability, MTT",5 µM,inhibition,54.8%
C=CC(=O)NC1CCN(c2ncc3ncnc(Nc4ccc(Oc5ccc6c(c5)ncn6C)c(C)c4)c3n2)CC1,NCI-H2170,cell growth or viability,,EC50,38 nM
O=C(NC(=S)Nc1ccccn1)c1cccs1,Leishmania donovani,"parasite growth, resazurin",promastigote,IC50,1260 nM
Cc1c(C)c2c(c(C)c1O)CCC(C)(C(=O)O)O2 (stereo not shown),,ABTS scavenging,,IC50,160000 nM
O=C(NC(=S)Nc1ccccc1O)c1ccco1,Leishmania donovani,"parasite growth, resazurin",promastigote,IC50,2460 nM
CCCOc1ccc2c(C)c(CC)c(=O)oc2c1C,PC-3,"cell growth or viability, MTT",250 µg/mL,viability,26.3%
O=C(NC(=S)Nc1cccc(O)c1)c1ccco1,Leishmania donovani,"parasite growth, resazurin",promastigote,IC50,480 nM
Cc1c(Cc2ccccc2)c(=O)oc2c(C)c(OCC(=O)NN=Cc3ccc(Cl)cc3)ccc12,PC-3,"cell growth or viability, MTT",250 µg/mL,viability,29%
O=C(NC(=S)Nc1ccccn1)c1ccco1,Leishmania donovani,"parasite growth, resazurin",promastigote,IC50,2300 nM
C=CCNC(=S)NNC(=O)COc1ccc2c(C)c(CC)c(=O)oc2c1C,PC-3,"cell growth or viability, MTT",31.25 µg/mL,viability,99.9%
